In brackets after ≈: the same amount, converted by molar mass. Activity calls are given as the source filed them. The rule behind the calls is not given here.
How the values were obtained:
[1] = Solubility of the compound; assay type: physicochemical
[2] = system: Acinetobacter baumannii ATCC 19606 = CIP 70.34 = JCM 6841; experiment: Binding affinity to Acinetobacter baumannii 2208 ATCC 19606 FabI by SPR assay
Staphylococcus aureus [3] = experiment: Antibacterial activity against Staphylococcus aureus Newman by microbroth dilution method; assay type: functional
Outline: (§1)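 Microbroth dilution MIC; each value is the mean of at least two runs, within two-fold experimental uncertainty.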

Acinetobacter baumannii [4] = experiment: Synergistic antibacterial activity against MDR Acinetobacter baumannii ATCC BAA-1605 assessed as fractional inhibitory concentration in presence of colistin by checkerboard method; assay type: functional
[5] = target: T1, Enoyl-[acyl-carrier-protein] reductase [NADPH] FabI (Staphylococcus aureus, UniProt Q6GI75); experiment: Competitive inhibition of Staphylococcus aureus subsp. aureus Rosenbach ATCC 43300 FabI using crotonyl-CoA as substrate in presence of NADPH/NADH after 10 mins by fluorescence assay
T1 sequence (Q6GI75 whole entry): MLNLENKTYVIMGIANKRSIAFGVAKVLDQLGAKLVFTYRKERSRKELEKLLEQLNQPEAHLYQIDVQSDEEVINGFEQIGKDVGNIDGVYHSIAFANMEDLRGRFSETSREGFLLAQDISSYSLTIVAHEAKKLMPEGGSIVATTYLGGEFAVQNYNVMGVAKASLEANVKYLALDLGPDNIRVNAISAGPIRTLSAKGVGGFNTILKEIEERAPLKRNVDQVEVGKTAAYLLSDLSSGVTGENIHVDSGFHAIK

HepG2 [6] = experiment: Cytotoxicity against human HepG2 cells assessed as reduction in cell viability after 24 hrs in presence of 0.5% FBS by MTT assay; assay type: cell-based; conditions: HepG2, 24 h
Outline: (§2)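 HepG2 cells in EMEM with either 10% FBS or 0.5% FBS plus 10% Cell-Ess serum replacement. Seeded at 25,000 cells/well and incubated overnight at 37 °C, 5% CO2. Treated 24 h at 100–3 μg/mL, with matched DMSO controls. MTT added for 2 h, formazan extracted in DMSO, absorbance read at 570 nm. Run in duplicate; IC50 taken from the viability plot against the DMSO control.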

Staphylococcus aureus [7] = experiment: Antibacterial activity against Staphylococcus aureus RN4220 over-expressing FabI by microbroth dilution method; assay type: functional
Outline: (§3)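 Broth microdilution MIC; reported value is mean of at least two runs, within two-fold experimental uncertainty.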

Acinetobacter baumannii [8] = experiment: Synergistic antibacterial activity against MDR Acinetobacter baumannii ATCC BAA-1605 assessed as colistin MIC by checkerboard method; assay type: functional
Escherichia coli = experiment: Antibacterial activity against Escherichia coli BW25113 mutant by microbroth dilution method; assay type: functional; outline: as §3
Acinetobacter baumannii [9] = experiment: Synergistic antibacterial activity against Acinetobacter baumannii 2208 ATCC 19606 assessed as fractional inhibitory concentration in presence of colistin by checkerboard method; assay type: functional, ATCC 19606 = CIP 70.34 = JCM 6841 2208
Acinetobacter baumannii [10] = experiment: Synergistic antibacterial activity against Acinetobacter baumannii 2208 ATCC 19606 assessed as colistin MIC by checkerboard method; assay type: functional; conditions: ATCC 19606 = CIP 70.34 = JCM 6841 2208
HepG2 [11] = experiment: Cytotoxicity against human HepG2 cells assessed as reduction in cell viability after 24 hrs in presence of 10% FBS by MTT assay; assay type: cell-based; conditions: HepG2, 24 h; outline: as §2
Staphylococcus aureus [12] = experiment: Selectivity ratio of MIC for Staphylococcus aureus RN4220 over-expressing FabI to MIC for Staphylococcus aureus RN4220; assay type: functional
Acinetobacter baumannii [13] = experiment: Antibacterial activity against Acinetobacter baumannii 2208 ATCC 19606 by microbroth dilution method; assay type: functional; conditions: ATCC 19606 = CIP 70.34 = JCM 6841 2208; outline: as §1
Acinetobacter baumannii [14] = experiment: Synergistic antibacterial activity against MDR Acinetobacter baumannii ATCC BAA-1605 assessed as fold reduction in colistin MIC by checkerboard method; assay type: functional
Acinetobacter baumannii [15] = experiment: Synergistic antibacterial activity against MDR Acinetobacter baumannii ATCC BAA-1605 in presence of colistin by checkerboard method; assay type: functional
Outline: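 Checkerboard broth dilution in tryptic soy broth. Colistin 4 to 0.03 μg/mL against analog 100 to 0.19 μg/mL, crossed. Clear wells scored. ΣFIC = C/MIC(compound) + C/MIC(partner); <0.5 synergy, 0.5–2 indifference, >2 antagonism.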

[16] = Inhibition of Acinetobacter baumannii 2208 ATCC 19606 FabI using crotonyl-CoA as substrate in presence of NADPH/NADH after 10 mins by fluorescence assay; set-up: species or system Acinetobacter baumannii ATCC 19606 = CIP 70.34 = JCM 6841
Outline: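 AbFabI, 200 nM, in 50 mM MES/100 mM NaCl with 200 μM NADH, 0.1 mg/mL BSA and 0.01% triton. Reaction started with 300 μM crotonyl-CoA. NADH fluorescence read at 340/460 nm. Compounds tested at 0.4 nM–200 μM. Initial 10-min slopes were compared with a DMSO no-compound control. At least two independent experiments, each in duplicate; two-fold uncertainty.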

[17] = target: T2, Enoyl-[acyl-carrier-protein] reductase [NADPH] FabI (Staphylococcus aureus) (UniProt Q6GI75); experiment: Binding affinity to Staphylococcus aureus subsp. aureus Rosenbach ATCC 43300 FabI by SPR assay
T2 sequence (whole entry): T1 sequence (Q6GI75 whole entry)

Acinetobacter baumannii [18] = experiment: Synergistic antibacterial activity against Acinetobacter baumannii 2208 ATCC 19606 in presence of colistin by checkerboard method; assay type: functional; conditions: ATCC 19606 = CIP 70.34 = JCM 6841 2208
[19] = Competitive inhibition of Acinetobacter baumannii 2208 ATCC 19606 FabI using crotonyl-CoA as substrate in presence of NADPH/NADH after 10 mins by fluorescence assay; set-up: species or system Acinetobacter baumannii ATCC 19606 = CIP 70.34 = JCM 6841
Staphylococcus aureus [20] = experiment: Antibacterial activity against Staphylococcus aureus RN4220 by microbroth dilution method; assay type: functional; outline: as §3
Staphylococcus aureus [21] = experiment: Antibacterial activity against methicillin-resistant Staphylococcus aureus subsp. aureus Rosenbach ATCC 43300 by microbroth dilution method; assay type: functional; outline: as §3
Acinetobacter baumannii [22] = experiment: Synergistic antibacterial activity against Acinetobacter baumannii 2208 ATCC 19606 assessed as polymixin B MIC by checkerboard method; assay type: functional; conditions: ATCC 19606 = CIP 70.34 = JCM 6841 2208
Acinetobacter baumannii [23] = experiment: Synergistic antibacterial activity against Acinetobacter baumannii 2208 ATCC 19606 in presence of polymixin B by checkerboard method; assay type: functional; conditions: ATCC 19606 = CIP 70.34 = JCM 6841 2208
Acinetobacter baumannii [24] = experiment: Synergistic antibacterial activity against Acinetobacter baumannii 2208 ATCC 19606 assessed as fractional inhibitory concentration in presence of polymixin B by checkerboard method; assay type: functional, ATCC 19606 = CIP 70.34 = JCM 6841 2208

Row | SMILES | Activity [2] | MIC (Staphylococcus aureus [3]) | FIC (Acinetobacter baumannii [4]) | Ki [5] | IC50 (HepG2 [6]) | MIC (Staphylococcus aureus [7]) | MIC (Acinetobacter baumannii [8]) | MIC (Escherichia coli) | FIC (Acinetobacter baumannii [9]) | MIC (Acinetobacter baumannii [10]) | IC50 (HepG2 [11]) | Selectivity ratio (Staphylococcus aureus [12]) | MIC (Acinetobacter baumannii [13]) | fold change (FC) (Acinetobacter baumannii [14]) | IC50 [16] | Activity [17] | MIC (Acinetobacter baumannii [18]) | Ki [19] | MIC (Staphylococcus aureus [20]) | MIC (Staphylococcus aureus [21]) | also measured
1 | O=C(Cc1ccccc1)N1CCC(c2ccccc2)C1 (stereo not drawn) |  |  |  |  |  |  |  |  |  |  |  |  |  |  |  |  |  |  |  |  | solubility [1]: Insoluble
2 | COc1ccccc1C1CCN(C(=O)Cc2ccccc2Cl)C1 (racemic) | Active | 75.8 µM (≈ 25 µg/mL) | 0.25 | 200 nM | 39 µg/mL | 50 µg/mL (≈ 152 µM) | 0.39 µg/mL | > 200 µg/mL | 0.19 | 0.39 µg/mL | 75 µg/mL | 4 | > 200 µg/mL | 10 | 3600 nM | Active | 12.5 µg/mL | 1800 nM |  |  | MIC (Acinetobacter baumannii [15]): 25 µg/mL
3 | O=C(Cc1c(F)cccc1F)N1CCC(c2ccccc2)C1 (racemic) | Active | 166 µM (≈ 50 µg/mL) |  | 700 nM | > 200 µg/mL | > 200 µg/mL |  | > 200 µg/mL | 0.25 | 0.19 µg/mL | 237 µg/mL |  | > 200 µg/mL |  | 6900 nM | Active | 25 µg/mL | 3500 nM | 50 µg/mL (≈ 166 µM) | > 200 µg/mL | 
4 | O=C(Cc1ccccc1Cl)N1CCC(c2ccccc2)C1 (racemic) | Active | 41.7 µM (≈ 12.5 µg/mL) | 0.25 | 4000 nM | 55 µg/mL |  | 0.78 µg/mL |  | 0.31 | 0.39 µg/mL | 79 µg/mL | 4 | > 200 µg/mL | 10 | 3100 nM | Active | 12.5 µg/mL | 1600 nM |  |  | MIC (Acinetobacter baumannii [22]): 3.75 µg/mL; MIC (Acinetobacter baumannii [23]): 50 µg/mL; MIC (Acinetobacter baumannii [15]): 25 µg/mL; FIC (Acinetobacter baumannii [24]): 0.28
5 | O=C(Cc1c(F)cccc1Cl)N1CCC(c2ccc3c(c2)OCO3)C1 (racemic) | Active | 69.1 µM (≈ 25 µg/mL) |  | 700 nM |  |  |  | > 200 µg/mL |  |  |  | >4 | > 200 µg/mL |  | > 200000 nM | Active |  | > 100000 nM | 25 µg/mL (≈ 69.1 µM) | > 200 µg/mL | 
6 | O=C(Cc1ccccc1F)N1CCC(c2ccccc2)C1 (racemic) | Active | 176 µM (≈ 50 µg/mL) |  | 1900 nM | 76 µg/mL | 200 µg/mL (≈ 706 µM) |  | > 200 µg/mL | 0.25 | 0.19 µg/mL | 160 µg/mL |  | > 200 µg/mL |  | 3900 nM | Active | 25 µg/mL | 2000 nM | 50 µg/mL (≈ 176 µM) | 100 µg/mL (≈ 353 µM) | 

Source: ChEMBL document CHEMBL4177701, “A novel series of enoyl reductase inhibitors targeting the ESKAPE pathogens, Staphylococcus aureus and Acinetobacter baumannii” (Bioorg Med Chem, 2018)
